Screens deposited in PubChem BioAssay by several laboratories.
MrgX1 antagonist – human MrgX1 receptor antagonism, primary screen; Q96LB2; MRGX1-HEK293 calcium flux, Fluo-4, BAM8-22 antagonism; active compounds read low; B-score at 10 µM; hit rate 1.3% among 310,000; AID 588676;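 active means calcium-response B-score plate-corrected more than 3 library SD below zero, starting fluorescence within 5 deviations, no agonist response on first addition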;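 further: peak minus trough fluorescence over baseline after final BAM8-22 challenge near maximal dose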
RGS4 block – inhibitors of human RGS4; P49798; HEK293 M3R/RGS4 inducible, Fluo-4 calcium flux; active compounds read high; triggered by carbachol at its EC20; B-score at 10 µM; hit rate 0.45% among 310,000;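 active means B-score, a plate-corrected calcium signal, over three deviations above library mean, with baseline fluorescence within five deviations of library mean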;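 further: RGS4 expression induced by doxycycline in cells with stable M3 receptor; B-score is computed from the integrated fluorescence ratio over baseline after carbachol; higher B-score means a larger calcium signal and so more RGS4 inhibition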
Target sequence (P49798 whole entry, looked up): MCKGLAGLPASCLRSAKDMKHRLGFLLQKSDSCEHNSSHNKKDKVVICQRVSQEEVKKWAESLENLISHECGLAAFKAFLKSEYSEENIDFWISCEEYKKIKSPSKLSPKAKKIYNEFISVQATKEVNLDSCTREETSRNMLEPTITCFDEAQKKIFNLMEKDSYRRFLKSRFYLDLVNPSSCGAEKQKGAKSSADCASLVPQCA
MrgX1 agonist – agonists of human MrgX1 receptor; Q96LB2; MrgX1-HEK293 cells, Fluo-4 calcium fluorescence, agonist mode; active compounds read high; B-score at 10 µM; hit rate 0.44% among 310,000;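 active means calcium response B-score plate-corrected fluorescence ratio at least 3 library SD, with starting fluorescence B-score inside 5 SD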
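times = overnight plating, then 30 min 37 °C plus 30 min room-temperature dye loading | assay system = stable human MrgX1 HEK293 cell line | input = fifteen thousand cells per well | signal = kinetic calcium dye fluorescence, Fluo-4 NW | dosing = compound delivered in addition one of three | read-out = B-scored fluorescence response ratio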
PHOSPHO1 block – inhibitors of human PHOSPHO1 phosphatase; Q8TCT1; recombinant PHOSPHO1, absorbance phosphatase assay; inhibition, % at 13.3 µM; hit rate 1.1% among 290,000; in the data active means inhibition above about 60%
Target sequence (Q8TCT1 whole entry, looked up): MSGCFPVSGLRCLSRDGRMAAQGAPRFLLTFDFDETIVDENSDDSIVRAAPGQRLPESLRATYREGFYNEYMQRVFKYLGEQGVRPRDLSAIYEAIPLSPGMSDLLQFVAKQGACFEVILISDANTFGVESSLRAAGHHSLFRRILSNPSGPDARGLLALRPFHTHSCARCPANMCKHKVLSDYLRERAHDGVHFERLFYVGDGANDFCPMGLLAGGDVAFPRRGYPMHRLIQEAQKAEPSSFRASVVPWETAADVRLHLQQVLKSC
RGS4 act – potentiators or activators of RGS4; hit rate 0.92% among 310,000; AID 463111; B-score at 10 µM; HEK293 M3R/inducible RGS4, carbachol calcium flux Fluo4; active compounds read low;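 active means B-score of the integrated calcium signal more than 4 SD below the library mean, with starting fluorescence not abnormally high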;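 further: negative B-score means reduced calcium response which marks RGS4 activation or potentiation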
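Test system: HEK293 cells with stable M3R and inducible RGS4; also added: carbachol at ECmax as muscarinic agonist stimulus; schedule: dye loading 30 min 37 °C, buffer rest 30 min RT; technique: kinetic calcium fluorescence imaging with Fluo4-AM dye, 2 µM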
MrgX1 PAM – human MrgX1 positive allosteric modulation, primary screen | Q96LB2 | MrgX1-HEK293, Fluo-4 calcium flux, FDSS; active compounds read high | B-score at 10 µM | hit rate 0.63% among 310,000 | AID 588675;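 active means plate-corrected calcium response at least 3 library SD above typical, normal starting fluorescence, not activating the receptor alone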;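 further: compound read alongside a low EC10 to EC30 dose of BAM8-22 agonist; peak minus trough fluorescence over baseline measured at the second addition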
RGS4 block valid – validation of RGS4 inhibitors; shares compounds with RGS4 block; HEK293 M3R/RGS4, carbachol calcium Fluo-4 fluorescence; carbachol added at its EC20; 0 = buffer wells, 100 = carbachol control; hit rate 65% among 1,700; AID 492999; calcium response, % at 10 µM;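 active means duplicate-averaged calcium response above the buffer-only control mean plus 5 SD of those controls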;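 further: integrated fluorescence ratio F max minus min over baseline F0; higher response in RGS4-induced cells means RGS4 inhibition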
RGS4 uninduced – non-induced cell nonspecific activity of RGS4 inhibitors | activity (percent), % at 10 µM | hit rate 20% among 1,900 | HEK293 M3R non-induced, carbachol calcium Fluo-4; submaximal (EC20) carbachol stimulus; buffer wells 0%, carbachol control wells 100% | shares compounds with RGS4 block | AID 493000; call rule not given here;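 further: RGS4 induction absent so cells express M3R without RGS4; higher means more calcium signal and flags a non-specific hit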
RGS4 inh ctr2 – second RGS4 inhibitor counter-screen in uninduced cells lacking carbachol | shares compounds with RGS4 block | HEK293 M3R/RGS4 non-induced, Fluo-4 calcium, no carbachol; normalised: buffer wells 0%, carbachol wells 100% | calcium response (agonist-mode artifact), % at 10 µM | hit rate 22% among 1,900 | AID 493001;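 active means duplicate-averaged calcium rise in uninduced cells above buffer wells' mean plus 5 SD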
Numbers without * were called inactive; i = inactive; / = no result given. In the library only some 4.5% were active in any assay of this set; here they are far more common.

SMILES | MrgX1 antagonist | RGS4 block | MrgX1 agonist | PHOSPHO1 block | RGS4 act | MrgX1 PAM | RGS4 block valid | RGS4 uninduced | RGS4 inh ctr2
N#Cc1ccc(NC(=O)CN2CCCCCC2)cc1Cl | i | i | i | 20 | i | i | / | / | /
Cc1ccc(N2C(=O)NC(=O)/C(=C/c3ccc(-c4ccc(C(=O)O)c(Cl)c4)o3)C2=O)cc1 | i | i | i | -1 | i | i | / | / | /
CN1CC(C(=O)c2ccc([N+](=O)[O-])cc2)C(c2ccc(Cl)cc2)C1 (stereo unspecified) | i | i | i | 20 | i | i | / | / | /
COc1ccccc1/C=C1/C(=N/O)C2CCN1CC2 | i | i | i | -3 | i | i | / | / | /
COc1ccc(OC)c(N2C(=O)NC(=O)/C(=C/c3ccc([N+](=O)[O-])s3)C2=O)c1 | i | 5.8* | i | 4 | i | i | 15%* | i | i
C[n+]1c(-c2ccccc2)cc(CCCCc2cc(-c3ccccc3)[n+](C)c(-c3ccccc3)c2)cc1-c1ccccc1 | i | i | i | -1 | i | i | / | / | /
Cc1nn(Cc2ccccc2)c(C)c1C=C1C(=O)NC(=S)NC1=O | i | 14* | i | -3 | i | i | 70%* | i | 8.0%*
CNc1cc(Cl)c2nonc2c1[N+](=O)[O-] | / | 17* | / | 2 | i | / | 54%* | i | i
O=C(O)Cn1cc(/C=C2\C(=O)NC(=O)N(c3ccc(Cl)cc3)C2=O)c2ccccc21 | i | i | i | / | i | i | / | / | /
Cc1ccc(/C=C2\C(=O)NC(=S)N(c3cccc(F)c3)C2=O)o1 | i | 16* | i | -16 | i | i | 34%* | i | i
O=C1NC(=O)C(=Cc2ccc3c(c2)OCO3)C(=O)N1 | i | i | i | 27 | i | i | / | / | /
CS(=O)(=O)c1ccc(C(=O)N2CCC(C(=O)O)(c3ccccc3)CC2)cc1 | i | i | i | 14 | i | i | / | / | /
CCCCn1c(=O)c(C(=O)NCc2ccccc2)c(O)c2ccccc21 | i | i | i | 45 | i | i | / | / | /
COc1ccc(CC(C)NC2CCCCCC2)cc1 (stereo unspecified) | i | i | i | / | i | i | / | / | /
CN1C(=O)C(=Cc2ccc(Sc3ccccc3)o2)C(=O)N(C)C1=S | i | i | i | / | i | i | i | i | 8.5%*
COc1ccc(CN2C(=O)NC(=O)/C(=C/c3ccc([N+](=O)[O-])o3)C2=O)cc1 | / | / | / | -1 | / | / | / | / | /
Cn1c(O)c(Cc2cccc(Cl)c2Cl)c(=O)n(C)c1=O | i | i | i | 23 | i | i | / | / | /
COc1ccc(N2C(=O)/C(=C/c3ccc(C)o3)C(=O)NC2=S)cc1 | / | i | / | -56 | i | / | / | 33%* | 12%*
Cc1ccc(/C=C2\C(=O)NC(=O)N(CCc3ccc(F)cc3)C2=O)o1 | i | i | i | -17 | i | i | / | i | 8.5%*
O=C(CCC(=O)N1CCC2(CC1)OCCO2)Nc1nnc(C2CCCCC2)s1 | i | i | i | 8 | i | i | / | / | /
Cc1ccc2c(c1)=NC(=O)/C(=C/c1c(O)[nH]c(=O)[nH]c1=O)C=2 | i | i | i | -91 | i | i | / | i | i
O=C1/C(=C\c2ccc(Cl)cc2Cl)N2CCC1CC2 | i | 7.7* | i | 2 | i | i | 6.5%* | i | i
